According to ChEMBL document CHEMBL4118021, “Studies of TAK1-centered polypharmacology with novel covalent TAK1 inhibitors” (Bioorg Med Chem, 2017):
Activity calls are given as the source filed them. No cut-off for these calls is given here.

Columns and labels:
[1] = target: A-kinase anchor protein 12 (Homo sapiens) (UniProt Q02952); test: Binding affinity to AKAP12 in human NCI-H23 cells at 1 uM by mass spectrometry based pull down assay; format: cell-based
Method in brief: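 NCI-H23 or NCI-H358 cells were grown and lysed. Lysates were incubated overnight at 4 °C with 1 μM biotinylated covalent probe or DMSO, then pulled down on streptavidin beads. Proteins were run on polyacrylamide gels and stained with Coomassie. Bands were excised, digested and identified by mass spectrometry.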

[2] = target: THO complex subunit 4 (Homo sapiens) (UniProt Q86V81); test: Binding affinity to ALYREF in human NCI-H23 cells at 1 uM by mass spectrometry based pull down assay; format: cell-based
[3] = target: Ras GTPase-activating-like protein IQGAP1 (Homo sapiens) (UniProt P46940); test: Binding affinity to IQGAP1 in human NCI-H23 cells at 1 uM by mass spectrometry based pull down assay; format: cell-based
[4] = target: Ribosomal protein S6 kinase alpha-1 (Homo sapiens) (UniProt Q15418); test: Binding affinity to RPS6KA1 in human NCI-H23 cells at 1 uM by mass spectrometry based pull down assay; format: cell-based
[5] = target: Glutamate--cysteine ligase regulatory subunit (Homo sapiens) (UniProt P48507); test: Binding affinity to GCLM in human NCI-H358 cells at 1 uM by mass spectrometry based pull down assay; format: cell-based
[6] = target: Phosphoinositide 3-kinase regulatory subunit 4 (Homo sapiens) (UniProt Q99570); test: Binding affinity to PIK3R4 in human NCI-H358 cells at 1 uM by mass spectrometry based pull down assay; format: cell-based
[7] = target: MAP kinase-activated protein kinase 5 (Homo sapiens) (UniProt Q8IW41); test: Binding affinity to MAPKAPK5 in human NCI-H358 cells at 1 uM by mass spectrometry based pull down assay; format: cell-based
[8] = target: T1, Dual specificity mitogen-activated protein kinase kinase 7 (Homo sapiens) (UniProt O14733); test: Binding affinity to MAP2K7 in human NCI-H358 cells at 1 uM by mass spectrometry based pull down assay; format: cell-based
T1 sequence (whole entry): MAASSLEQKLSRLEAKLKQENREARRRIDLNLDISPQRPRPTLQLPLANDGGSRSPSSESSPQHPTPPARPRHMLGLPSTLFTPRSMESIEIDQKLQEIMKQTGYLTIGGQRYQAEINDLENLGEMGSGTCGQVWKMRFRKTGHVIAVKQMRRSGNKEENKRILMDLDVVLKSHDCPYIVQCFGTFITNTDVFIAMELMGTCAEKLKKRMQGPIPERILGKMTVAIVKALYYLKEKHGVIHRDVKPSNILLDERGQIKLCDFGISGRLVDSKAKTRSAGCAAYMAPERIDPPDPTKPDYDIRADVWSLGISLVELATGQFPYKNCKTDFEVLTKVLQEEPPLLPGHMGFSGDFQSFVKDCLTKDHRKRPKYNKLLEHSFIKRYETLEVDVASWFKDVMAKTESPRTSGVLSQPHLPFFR

[9] = target: 5'-nucleotidase domain-containing protein 1 (Homo sapiens) (UniProt Q5TFE4); test: Binding affinity to NT5DC1 in human NCI-H358 cells at 1 uM by mass spectrometry based pull down assay; format: cell-based
[10] = target: Isoleucine--tRNA ligase, cytoplasmic (Homo sapiens) (UniProt P41252); test: Binding affinity to IARS in human NCI-H358 cells at 1 uM by mass spectrometry based pull down assay; format: cell-based
[11] = target: Importin subunit beta-1 (Homo sapiens) (UniProt Q14974); test: Binding affinity to KPNB1 in human NCI-H358 cells at 1 uM by mass spectrometry based pull down assay; format: cell-based
[12] = target: T2, Dual specificity mitogen-activated protein kinase kinase 5 (Homo sapiens) (UniProt Q13163); test: Inhibition of human MEK5 (98 to 448 residues) expressed in mammalian expression system assessed as enzyme activity at 1 uM by KINOMEScan assay relative to control; parameters: scale not given: the % may be the effect or the level left
T2 sequence (whole entry): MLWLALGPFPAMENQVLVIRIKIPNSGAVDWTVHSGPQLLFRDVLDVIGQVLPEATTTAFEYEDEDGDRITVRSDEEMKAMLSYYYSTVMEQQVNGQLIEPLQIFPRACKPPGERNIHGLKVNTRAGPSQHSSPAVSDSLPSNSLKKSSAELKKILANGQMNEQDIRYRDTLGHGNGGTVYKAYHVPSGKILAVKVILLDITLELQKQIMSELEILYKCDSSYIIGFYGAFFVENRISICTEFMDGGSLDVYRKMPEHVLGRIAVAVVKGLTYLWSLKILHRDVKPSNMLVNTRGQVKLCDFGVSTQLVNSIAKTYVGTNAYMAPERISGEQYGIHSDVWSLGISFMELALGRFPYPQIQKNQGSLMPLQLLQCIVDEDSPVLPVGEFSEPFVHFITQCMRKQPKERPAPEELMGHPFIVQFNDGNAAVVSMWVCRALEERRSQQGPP
Method in brief: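 In vitro ATP-site competition binding assay across a panel of 456 kinases, with compound tested at 1 and 10 μM.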

[13] = target: T3, Dual specificity mitogen-activated protein kinase kinase 3 (Homo sapiens) (UniProt P46734); test: Inhibition of full length human MEK3 (1 to 318 residues) expressed in mammalian expression system assessed as enzyme activity at 1 uM by KINOMEScan assay relative to control; parameters: scale not given: the % may be the effect or the level left
T3 sequence (whole entry): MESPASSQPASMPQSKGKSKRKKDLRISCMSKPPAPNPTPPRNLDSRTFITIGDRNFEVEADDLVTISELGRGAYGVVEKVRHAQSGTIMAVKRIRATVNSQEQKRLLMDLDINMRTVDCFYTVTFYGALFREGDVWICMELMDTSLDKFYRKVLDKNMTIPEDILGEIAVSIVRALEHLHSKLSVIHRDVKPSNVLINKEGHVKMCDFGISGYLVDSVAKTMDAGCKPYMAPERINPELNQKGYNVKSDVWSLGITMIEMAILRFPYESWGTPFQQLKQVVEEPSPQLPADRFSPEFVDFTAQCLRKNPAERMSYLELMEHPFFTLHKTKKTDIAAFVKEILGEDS
Method in brief: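 In vitro ATP-site competition binding assay (KinomeScan) across a panel of 456 kinases. Compound was tested at 1 and 10 μM. The read-out is the binding inhibition score relative to control.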

Chain of A-kinase anchor protein 12 (Homo sapiens) (Q02952 whole entry): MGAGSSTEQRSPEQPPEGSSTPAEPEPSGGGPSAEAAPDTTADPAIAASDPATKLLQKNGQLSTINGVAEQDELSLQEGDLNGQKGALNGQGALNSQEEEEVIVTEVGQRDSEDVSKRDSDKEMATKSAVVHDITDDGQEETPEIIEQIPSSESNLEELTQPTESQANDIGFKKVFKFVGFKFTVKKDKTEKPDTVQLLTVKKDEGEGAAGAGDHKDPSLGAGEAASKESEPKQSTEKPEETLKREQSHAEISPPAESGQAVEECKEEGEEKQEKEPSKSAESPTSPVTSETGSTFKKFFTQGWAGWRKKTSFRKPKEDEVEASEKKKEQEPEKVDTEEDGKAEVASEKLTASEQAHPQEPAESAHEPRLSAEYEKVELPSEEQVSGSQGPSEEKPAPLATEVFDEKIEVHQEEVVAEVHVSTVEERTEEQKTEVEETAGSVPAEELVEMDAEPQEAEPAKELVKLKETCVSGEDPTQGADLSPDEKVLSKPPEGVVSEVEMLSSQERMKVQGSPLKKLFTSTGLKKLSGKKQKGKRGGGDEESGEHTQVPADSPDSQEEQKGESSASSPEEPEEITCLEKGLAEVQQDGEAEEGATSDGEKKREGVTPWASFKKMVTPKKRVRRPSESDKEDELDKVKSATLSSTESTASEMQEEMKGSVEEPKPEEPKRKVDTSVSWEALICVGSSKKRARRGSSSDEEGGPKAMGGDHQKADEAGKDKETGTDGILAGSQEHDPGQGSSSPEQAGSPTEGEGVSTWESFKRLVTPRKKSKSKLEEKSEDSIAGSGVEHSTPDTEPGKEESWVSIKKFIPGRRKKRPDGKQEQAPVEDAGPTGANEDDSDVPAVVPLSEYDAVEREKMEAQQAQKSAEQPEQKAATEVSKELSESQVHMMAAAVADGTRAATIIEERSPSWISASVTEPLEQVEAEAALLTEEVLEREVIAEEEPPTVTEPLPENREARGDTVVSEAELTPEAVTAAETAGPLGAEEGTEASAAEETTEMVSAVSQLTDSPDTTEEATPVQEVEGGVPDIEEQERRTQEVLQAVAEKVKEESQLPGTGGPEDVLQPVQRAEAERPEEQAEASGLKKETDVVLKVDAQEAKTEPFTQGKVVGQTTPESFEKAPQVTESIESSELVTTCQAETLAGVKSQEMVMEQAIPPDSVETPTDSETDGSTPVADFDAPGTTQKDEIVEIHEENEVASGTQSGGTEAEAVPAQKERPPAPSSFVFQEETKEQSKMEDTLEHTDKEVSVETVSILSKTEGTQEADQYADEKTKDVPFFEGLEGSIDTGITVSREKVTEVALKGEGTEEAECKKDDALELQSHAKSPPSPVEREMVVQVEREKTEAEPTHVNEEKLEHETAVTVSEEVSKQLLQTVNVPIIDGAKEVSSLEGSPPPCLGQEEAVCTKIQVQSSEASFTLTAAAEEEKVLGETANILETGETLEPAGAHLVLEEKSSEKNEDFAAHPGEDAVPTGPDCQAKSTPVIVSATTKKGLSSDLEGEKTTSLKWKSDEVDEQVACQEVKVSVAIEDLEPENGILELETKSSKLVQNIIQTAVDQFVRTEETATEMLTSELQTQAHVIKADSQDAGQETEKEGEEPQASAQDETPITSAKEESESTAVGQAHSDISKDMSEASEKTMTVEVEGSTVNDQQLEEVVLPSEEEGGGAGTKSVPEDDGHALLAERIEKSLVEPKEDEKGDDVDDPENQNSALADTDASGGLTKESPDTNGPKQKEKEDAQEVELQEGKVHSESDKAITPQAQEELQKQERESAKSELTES
Chain of Phosphoinositide 3-kinase regulatory subunit 4 (Homo sapiens) (Q99570 whole entry): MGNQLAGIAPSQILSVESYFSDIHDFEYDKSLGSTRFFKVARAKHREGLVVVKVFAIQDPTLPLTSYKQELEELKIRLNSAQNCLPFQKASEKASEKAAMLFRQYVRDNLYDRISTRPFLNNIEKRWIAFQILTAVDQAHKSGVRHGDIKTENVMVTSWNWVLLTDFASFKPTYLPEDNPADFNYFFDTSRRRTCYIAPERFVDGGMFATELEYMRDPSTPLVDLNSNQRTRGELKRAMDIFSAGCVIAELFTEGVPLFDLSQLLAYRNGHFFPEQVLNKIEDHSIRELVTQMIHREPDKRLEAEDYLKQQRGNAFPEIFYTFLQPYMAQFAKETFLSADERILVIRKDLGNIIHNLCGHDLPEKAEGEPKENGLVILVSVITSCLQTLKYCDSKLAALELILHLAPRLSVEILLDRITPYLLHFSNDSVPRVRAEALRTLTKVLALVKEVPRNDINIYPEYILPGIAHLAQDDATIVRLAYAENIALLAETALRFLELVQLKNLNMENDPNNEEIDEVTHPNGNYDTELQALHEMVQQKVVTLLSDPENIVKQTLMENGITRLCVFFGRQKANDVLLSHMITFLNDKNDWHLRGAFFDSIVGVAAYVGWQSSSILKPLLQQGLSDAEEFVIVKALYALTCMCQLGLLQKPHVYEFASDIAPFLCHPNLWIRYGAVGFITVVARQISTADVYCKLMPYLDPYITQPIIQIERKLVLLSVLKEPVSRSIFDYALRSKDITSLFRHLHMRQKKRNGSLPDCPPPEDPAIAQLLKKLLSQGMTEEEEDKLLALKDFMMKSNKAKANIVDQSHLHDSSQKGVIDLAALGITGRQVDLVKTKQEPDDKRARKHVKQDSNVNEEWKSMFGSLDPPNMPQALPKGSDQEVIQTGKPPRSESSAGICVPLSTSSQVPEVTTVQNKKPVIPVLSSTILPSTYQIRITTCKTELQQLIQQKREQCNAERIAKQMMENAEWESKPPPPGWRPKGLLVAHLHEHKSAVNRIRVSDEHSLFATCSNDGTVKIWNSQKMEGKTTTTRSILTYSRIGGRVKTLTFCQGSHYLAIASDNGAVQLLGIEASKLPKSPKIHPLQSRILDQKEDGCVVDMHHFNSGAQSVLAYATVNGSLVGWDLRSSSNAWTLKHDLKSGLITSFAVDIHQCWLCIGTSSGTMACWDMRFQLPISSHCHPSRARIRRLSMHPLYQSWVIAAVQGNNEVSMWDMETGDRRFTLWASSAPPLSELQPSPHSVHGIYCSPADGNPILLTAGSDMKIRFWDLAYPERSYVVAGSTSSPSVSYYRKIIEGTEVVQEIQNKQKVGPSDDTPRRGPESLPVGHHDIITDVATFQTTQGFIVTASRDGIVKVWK
Chain of Importin subunit beta-1 (Homo sapiens) (Q14974 whole entry, the tested form may be a part): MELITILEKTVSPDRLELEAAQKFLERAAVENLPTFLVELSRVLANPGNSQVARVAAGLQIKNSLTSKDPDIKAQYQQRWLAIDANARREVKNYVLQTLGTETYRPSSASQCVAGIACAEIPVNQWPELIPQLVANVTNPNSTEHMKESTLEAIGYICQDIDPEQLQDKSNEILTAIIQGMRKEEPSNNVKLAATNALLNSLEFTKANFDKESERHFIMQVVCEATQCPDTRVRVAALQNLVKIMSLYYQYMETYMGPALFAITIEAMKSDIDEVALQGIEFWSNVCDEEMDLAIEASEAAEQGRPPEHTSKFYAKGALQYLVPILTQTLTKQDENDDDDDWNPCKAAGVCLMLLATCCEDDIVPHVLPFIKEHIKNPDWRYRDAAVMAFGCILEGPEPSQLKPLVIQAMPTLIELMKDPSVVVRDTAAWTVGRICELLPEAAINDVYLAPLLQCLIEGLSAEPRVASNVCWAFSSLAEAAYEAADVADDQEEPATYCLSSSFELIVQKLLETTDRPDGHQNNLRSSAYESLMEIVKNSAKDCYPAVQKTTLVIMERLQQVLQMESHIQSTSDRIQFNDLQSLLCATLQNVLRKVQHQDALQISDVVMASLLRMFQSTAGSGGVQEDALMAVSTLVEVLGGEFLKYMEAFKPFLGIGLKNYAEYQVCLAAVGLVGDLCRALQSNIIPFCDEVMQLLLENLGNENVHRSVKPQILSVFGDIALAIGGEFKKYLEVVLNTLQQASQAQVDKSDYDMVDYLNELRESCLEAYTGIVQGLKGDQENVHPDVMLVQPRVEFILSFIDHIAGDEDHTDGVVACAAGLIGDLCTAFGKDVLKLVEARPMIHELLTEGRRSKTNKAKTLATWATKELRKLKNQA
Chain of 5'-nucleotidase domain-containing protein 1 (Homo sapiens) (Q5TFE4 whole entry, the tested form may be a part): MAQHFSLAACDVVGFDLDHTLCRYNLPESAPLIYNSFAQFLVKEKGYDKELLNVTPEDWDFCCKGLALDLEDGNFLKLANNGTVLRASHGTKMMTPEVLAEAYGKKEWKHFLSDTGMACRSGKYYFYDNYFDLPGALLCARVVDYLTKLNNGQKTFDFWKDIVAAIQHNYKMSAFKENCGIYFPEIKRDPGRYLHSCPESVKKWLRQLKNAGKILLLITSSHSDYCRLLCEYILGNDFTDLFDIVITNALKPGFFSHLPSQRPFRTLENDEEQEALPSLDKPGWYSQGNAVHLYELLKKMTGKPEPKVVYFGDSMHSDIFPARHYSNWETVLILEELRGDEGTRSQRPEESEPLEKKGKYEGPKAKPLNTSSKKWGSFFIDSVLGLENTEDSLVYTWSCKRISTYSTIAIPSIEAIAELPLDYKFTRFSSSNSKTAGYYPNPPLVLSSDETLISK
Chain of MAP kinase-activated protein kinase 5 (Homo sapiens) (Q8IW41 whole entry): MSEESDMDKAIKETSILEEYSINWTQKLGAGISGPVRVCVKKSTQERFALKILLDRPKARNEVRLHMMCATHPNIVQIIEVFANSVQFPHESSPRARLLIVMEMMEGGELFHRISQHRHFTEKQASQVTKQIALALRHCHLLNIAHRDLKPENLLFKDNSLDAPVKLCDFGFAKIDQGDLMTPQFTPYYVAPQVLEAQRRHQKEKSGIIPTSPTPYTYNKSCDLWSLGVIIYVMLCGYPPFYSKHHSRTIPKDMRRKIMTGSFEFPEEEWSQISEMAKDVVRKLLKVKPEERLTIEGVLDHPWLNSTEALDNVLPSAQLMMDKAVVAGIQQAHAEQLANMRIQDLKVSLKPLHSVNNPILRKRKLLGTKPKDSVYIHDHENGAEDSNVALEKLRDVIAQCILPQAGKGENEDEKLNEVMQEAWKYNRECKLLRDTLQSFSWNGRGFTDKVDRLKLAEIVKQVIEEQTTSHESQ

SMILES	Activity [1]	Activity [2]	Activity [3]	Activity [4]	Activity [5]	Activity [6]	Activity [7]	Activity [8]	Activity [9]	Activity [10]	Activity [11]	Activity [12] [%]	Activity [13] [%]
C=CC(=O)Nc1ccccc1Nc1nc(Nc2ccc(N3CCN(CCOCCOCCOCCNC(=O)CCCC[C@@H]4SC[C@@H]5NC(=O)N[C@@H]54)CC3)cc2)ncc1Cl	Active	Active	Active	Active	Active	Active	Active	Active	Active	Active	Active		
COc1cc(O)c2c(c1)/C=C/C[C@H](O)[C@H](O)C(=O)/C=C\C[C@H](C)OC2=O												0.2	22
